From ChEMBL document CHEMBL1127629, “Design and synthesis of RNA-specific groove-binding cations: implications for antiviral drug design” (J Med Chem, 1994) come the findings set out here.

What all share (format): nucleic-acid assay
Test [1] deals with Nucleic Acid. Put plainly: Evaluated for thermal denaturation at pH 3.9 against poly(A)-poly(U) synthetic RNA oligonucleotide. In short, it runs like this: (§1)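 Polymer (poly(A)·poly(U) or poly(dA)·poly(dT)) at 1.0×10^-4 M in MES buffer (0.01 M MES, 0.001 M EDTA, 0.1 M NaCl), pH set with NaOH to the listed value. Compound added to a final drug:polymer phosphate ratio of 0.3. Absorbance at 260 nm followed while heating at 0.5 °C/min in 1-cm cells. ΔTm is the Tm shift of the complex versus the free polymer.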

Test [2] relates to Nucleic Acid. Put plainly: Evaluated for thermal denaturation at pH 3.9 against poly(A)-poly(dt) synthetic DNA oligonucleotide. Put shortly: as §1
Test [3] concerns Nucleic Acid. Put plainly: Evaluated for thermal denaturation at pH 4.9 against poly(A)-poly(U) syntheticRNA oligonucleotide. In short, it runs like this:
as §1

The test system of test [4] is Nucleic Acid. Put plainly: Evaluated for thermal denaturation at pH 6.3 against poly(A)-poly(U) synthetic RNA oligonucleotide. In short, it runs like this: as §1
The subject of test [5] is Nucleic Acid. In words: Evaluated for thermal denaturation at pH 6.3 against poly(A)-poly(dt) synthetic DNA oligonucleotide. In short, it runs like this: as §1
In test [6] the test system is Nucleic Acid. Put plainly: Evaluated for thermal denaturation at pH 4.9 against poly(A)-poly(dt synthetic DNA oligonucleotide. In short, it runs like this:
as §1

Test [7] deals with Nucleic Acid. Put plainly: Thermal denaturation at pH 4.9 against poly(A)-poly(dt) synthetic DNA oligonucleotide. In short, it runs like this:
as §1

Test [8] has as its system Nucleic Acid. Put plainly: Thermal denaturation at pH 6.3 against poly(A)-poly(U) synthetic RNA oligonucleotide. Put shortly: as §1

Take `C1CCN(C2CCN(CCCN3CCC(N4CCCCC4)CC3)CC2)CC1`: the ΔTm in the test with Nucleic Acid [1] was found to be 22.2; with Nucleic Acid [2], 4.1; in the test with Nucleic Acid [3] it was 20.7; with Nucleic Acid [4], 9.8; in the test with Nucleic Acid [5], 3.3; in the test on Nucleic Acid [6], 4.5.
In the case of `c1ccc(CN2CCN(CCCN3CCN(Cc4ccccc4)CC3)CC2)cc1`, the ΔTm with Nucleic Acid [1] came out at 2.4; in the test with Nucleic Acid [2] it was 0.2; in the test with Nucleic Acid [4] it was 0; in the test with Nucleic Acid [5], 0.
Regarding `OC1CCN(Cc2ccc(CN3CCC(O)CC3)cc2)CC1`, the ΔTm in the test with Nucleic Acid [4] and in the test with Nucleic Acid [5] was 0 in each case.
With `c1cc(CN2CCN(Cc3ccc(CN4CCNCC4)cc3)CC2)ccc1CN1CCNCC1`, the ΔTm with Nucleic Acid [1] was 29.3; with Nucleic Acid [2], 12; in the test with Nucleic Acid [3] it was 15.7; in the test on Nucleic Acid [4], 0; in the test with Nucleic Acid [5] it was 2.3; in the test on Nucleic Acid [6] it was 5.1.
With `CN1CCN(CCCN2CCN(C)CC2)CC1`, the ΔTm in the test with Nucleic Acid [1] came out at 11; with Nucleic Acid [2] it was 0; with Nucleic Acid [3], 1.3; with Nucleic Acid [4], 0; in the test with Nucleic Acid [5], 0; in the test on Nucleic Acid [6], 0.
As for `C1CCN(CCN2CCN(CCN3CCCCC3)CC2)CC1`, the ΔTm stood at 0.3 in the test on Nucleic Acid [3], 0 in the test with Nucleic Acid [4], 0 in the test on Nucleic Acid [5] and 0.2 with Nucleic Acid [6].
Consider `OCC1CCN(CCCN2CCC(CO)CC2)CC1`, for which the ΔTm in the test with Nucleic Acid [3] was determined as 0.5; in the test on Nucleic Acid [4] it was 0.2; with Nucleic Acid [5], 0; with Nucleic Acid [6], 0.5.
On to `C1CCN(CCCN2CCCCC2)CC1`, for which the ΔTm with Nucleic Acid [3], in the test with Nucleic Acid [4], in the test with Nucleic Acid [5] and in the test on Nucleic Acid [6] was 0 each time.
With `c1cc(CN2CCC(N3CCCCC3)CC2)ccc1CN1CCC(N2CCCCC2)CC1`, the ΔTm in the test with Nucleic Acid [1] was found to be 17.7; with Nucleic Acid [2], 5.6; with Nucleic Acid [3], 15.4; with Nucleic Acid [7], 6.7; in the test with Nucleic Acid [4], 8.1; in the test with Nucleic Acid [5] it was 3.5.
Consider `C(CN1CCC(C2=NCCN2)CC1)CN1CCC(C2=NCCN2)CC1`, for which the ΔTm came out at 28.7 in the test with Nucleic Acid [1]; 6.1 in the test on Nucleic Acid [2]; 24.5 with Nucleic Acid [3]; 18.1 with Nucleic Acid [4]; 6.1 in the test with Nucleic Acid [5]; 5.6 in the test with Nucleic Acid [6].
As to `c1cc(CN2CCC(N3CCCCC3)CC2)cc(CN2CCC(N3CCCCC3)CC2)c1`, the ΔTm with Nucleic Acid [4] was 8; in the test on Nucleic Acid [5], 3.3.
As to `C1CCN(C2CCN(CCN3CCN(CCN4CCC(N5CCCCC5)CC4)CC3)CC2)CC1`, the ΔTm in the test on Nucleic Acid [1] turned out to be 34.7; in the test with Nucleic Acid [2], 10.4; in the test on Nucleic Acid [3] it was 22.9; with Nucleic Acid [8], 7.6; in the test on Nucleic Acid [5], 6.5; with Nucleic Acid [6] it was 8.3.
On to `C(CC1CCNCC1)CC1CCNCC1`, for which the ΔTm in the test with Nucleic Acid [3] was 1.2; in the test on Nucleic Acid [4], 0; in the test on Nucleic Acid [5], 0.1; with Nucleic Acid [6], 0.7.
Consider `c1cnc(N2CCN(Cc3ccc(CN4CCN(c5ncccn5)CC4)cc3)CC2)nc1`, for which the ΔTm in the test with Nucleic Acid [3], in the test on Nucleic Acid [4], in the test on Nucleic Acid [5] and with Nucleic Acid [6] was 0 in each case.
On to `c1cc(CN2CCNCC2)ccc1CN1CCNCC1`, for which the ΔTm in the test on Nucleic Acid [4] and with Nucleic Acid [5] was 0 throughout.
For the compound `N#CC1CCN(CCCN2CCC(C#N)CC2)CC1`, the ΔTm in the test with Nucleic Acid [3], in the test on Nucleic Acid [4], in the test with Nucleic Acid [5] and with Nucleic Acid [6] was 0 in each case.
As to `c1cc(CN2CCC(C3=NCCN3)CC2)ccc1CN1CCC(C2=NCCN2)CC1`, the ΔTm in the test on Nucleic Acid [1] is 23.3; with Nucleic Acid [2], 8.8; with Nucleic Acid [3], 20.7; with Nucleic Acid [4], 16.2; with Nucleic Acid [5], 8.7; in the test on Nucleic Acid [6] it was 9.5.
As to `c1cnc(N2CCN(Cc3cccc(CN4CCN(c5ncccn5)CC4)c3)CC2)nc1`, the ΔTm with Nucleic Acid [3], in the test with Nucleic Acid [4], in the test with Nucleic Acid [5] and in the test on Nucleic Acid [6] was 0 in each case.
Take `OCC1CCCN(CCCN2CCCC(CO)C2)C1` (centres undefined): the ΔTm in the test with Nucleic Acid [3] turned out to be 0.9; in the test on Nucleic Acid [4], 0.4; with Nucleic Acid [5], 0; in the test on Nucleic Acid [6], 0.
